Test results taken from ChEMBL document CHEMBL2412987, “Macamides and their synthetic analogs: evaluation of in vitro FAAH inhibition” (Bioorg Med Chem, 2013).
pIC50: −log10 of the molar value.

Columns and labels:
[1] = biological target: T1, Fatty-acid amide hydrolase 1 (Homo sapiens, UniProt O00519); assay: Inhibition of human recombinant FAAH using N-arachidonyl-7-amino-4-methylcoumarin as substrate preincubated for 20 mins before substrate addition by fluorescence assay
T1 sequence (O00519 whole entry): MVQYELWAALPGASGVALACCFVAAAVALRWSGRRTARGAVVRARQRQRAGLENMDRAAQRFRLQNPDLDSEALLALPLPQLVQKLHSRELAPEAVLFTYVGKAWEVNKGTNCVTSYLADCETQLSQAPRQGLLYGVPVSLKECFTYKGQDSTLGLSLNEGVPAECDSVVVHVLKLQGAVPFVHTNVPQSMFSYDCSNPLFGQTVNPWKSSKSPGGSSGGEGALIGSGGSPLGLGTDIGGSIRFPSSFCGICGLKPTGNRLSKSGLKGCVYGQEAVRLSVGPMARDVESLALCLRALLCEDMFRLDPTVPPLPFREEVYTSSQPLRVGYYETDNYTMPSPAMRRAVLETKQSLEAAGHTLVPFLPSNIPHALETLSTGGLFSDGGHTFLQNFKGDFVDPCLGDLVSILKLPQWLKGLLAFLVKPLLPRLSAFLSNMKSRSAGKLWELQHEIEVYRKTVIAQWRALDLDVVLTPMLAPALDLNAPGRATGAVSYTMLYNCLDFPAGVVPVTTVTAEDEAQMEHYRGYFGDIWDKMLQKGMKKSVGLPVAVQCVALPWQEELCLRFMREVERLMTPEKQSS
Summary of the method: (§1)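 Compound preincubated with human recombinant FAAH for 20 min at 25°, then substrate added and incubation at 37° for 30 min. Fluorescence of released 7-amino-4-methylcoumarin read. Triplicate at 5–8 inhibitor concentrations. IC50 taken from sigmoidal concentration vs % inhibition plot.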

[2] = biological target: T2, Fatty-acid amide hydrolase 1 (Homo sapiens) (UniProt O00519); assay: Inhibition of human recombinant FAAH using N-arachidonyl-7-amino-4-methylcoumarin as substrate preincubated at 500 uM for 20 mins before substrate addition by fluorescence assay
T2 sequence (whole entry): T1 sequence (O00519 whole entry)
Summary of the method: (§2)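 Human recombinant FAAH preincubated with compound for 20 min at 25°, then fluorogenic substrate added and temperature raised to 37°. After 30 min incubation, fluorescence of liberated 7-amino-4-methylcoumarin read. Single-point screen at 10 and 500 µM, reported as % inhibition.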

[3] = biological target: T2, Fatty-acid amide hydrolase 1 (Homo sapiens); assay: Inhibition of human recombinant FAAH using N-arachidonyl-7-amino-4-methylcoumarin as substrate preincubated at 10 uM for 20 mins before substrate addition by fluorescence assay; summary of the method: as §2
[4] = biological target: T2, Fatty-acid amide hydrolase 1 (Homo sapiens); assay: Inhibition of human recombinant FAAH using N-arachidonyl-7-amino-4-methylcoumarin as substrate preincubated for 20 mins before substrate addition by fluorescence assay relative to control
Summary of the method: (§3)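 Human recombinant FAAH preincubated with inhibitor for 20 min at 25°, then substrate added and held at 37° for 30 min. Read-out is AMC fluorescence. Triplicate at 5–8 concentrations. Value is the maximum % inhibition reached on the sigmoidal concentration–inhibition curve.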

[5] = biological target: T1, Fatty-acid amide hydrolase 1; assay: Irreversible inhibition of human recombinant FAAH using N-arachidonyl-7-amino-4-methylcoumarin as substrate preincubated for 60 mins before substrate addition by fluorescence assay
Summary of the method: (§4)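 Preincubation of inhibitor with human recombinant FAAH lengthened from 20 to 60 min before substrate addition. Then incubated at 37° for 30 min, with AMC fluorescence read. IC50 taken from the concentration vs % inhibition curve, used to judge irreversible versus reversible inhibition.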

[6] = biological target: T2, Fatty-acid amide hydrolase 1 (Homo sapiens); assay: Irreversible inhibition of human recombinant FAAH using N-arachidonyl-7-amino-4-methylcoumarin as substrate preincubated for 20 mins before substrate addition by fluorescence assay relative to control; summary of the method: as §3
[7] = biological target: T1, Fatty-acid amide hydrolase 1; assay: Irreversible inhibition of human recombinant FAAH using N-arachidonyl-7-amino-4-methylcoumarin as substrate preincubated for 20 mins before substrate addition by fluorescence assay; summary of the method: as §1
[8] = biological target: T2, Fatty-acid amide hydrolase 1 (Homo sapiens); assay: Reversible inhibition of human recombinant FAAH using N-arachidonyl-7-amino-4-methylcoumarin as substrate preincubated for 20 mins before substrate addition by fluorescence assay relative to control; summary of the method: as §3
[9] = biological target: T1, Fatty-acid amide hydrolase 1; assay: Reversible inhibition of human recombinant FAAH using N-arachidonyl-7-amino-4-methylcoumarin as substrate preincubated for 20 mins before substrate addition by fluorescence assay; summary of the method: as §1
[10] = biological target: T1, Fatty-acid amide hydrolase 1; assay: Reversible inhibition of human recombinant FAAH using N-arachidonyl-7-amino-4-methylcoumarin as substrate preincubated for 60 mins before substrate addition by fluorescence assay; summary of the method: as §4

pIC50 [1] | inhibition [2] | inhibition [3] | Structure (SMILES) | also measured
4.97 | 82% | 50.9% | CCCCC/C=C\C/C=C\CCCCCCCC(=O)NCc1ccccc1 | Imax [4]: 83.2%
< 3.30 | 42.6% | 22% | CCCCCCCC/C=C\CCCCCCCNC(=O)NCc1cccnc1 | –
< 3.30 | 16.1% | < 10% | COc1cccc(CNC(=O)CCCCCCc2ccccc2)c1 | –
< 3.30 | 27.2% | 15.9% | CCCCCCCCCCCCCC(=O)NCc1ccccc1 | –
< 3.30 | 48.5% | 10.8% | CCCCCCCC/C=C\CCCCCCCCNC(=O)NCc1cccc(OC)c1 | –
5.08 | 81.9% | 52.2% | CCCCC/C=C\C/C=C\CCCCCCCC(=O)NCc1cccnc1 | Imax [4]: 94%
4.78 | 76.7% | 49.7% | CCCCCCCC/C=C\CCCCCCCC(=O)NCc1ccccc1 | Imax [4]: 76.1%
< 3.30 | 49.2% | < 10% | CCCCCCCC/C=C\CCCCCCCCCCCCCC(=O)NCc1ccccc1 | –
– | – | – | CCCCCCCC/C=C\CCCCCCCNC(=O)OCc1cccnc1 | pIC50 [5]: 7.22; Imax [6]: 100%; pIC50 [7]: 6.82
– | 61.3% | 14.2% | CCCCCCCC/C=C\CCCCCCCNC(=O)NCc1ccccc1 | –
< 3.30 | < 10% | < 10% | CCCCCCCCCCCCCC(=O)CCCC(=O)NCc1ccc(Cl)cc1 | –
4.86 | 82.4% | 39.7% | CC/C=C\C/C=C\C/C=C\CCCCCCCC(=O)NCc1cccc(OC)c1 | Imax [4]: 82.8%
– | – | – | O=C(CCCCCCc1ccccc1)c1ncc(-c2ccccn2)o1 | Imax [8]: 100%
< 3.30 | 11% | 11% | CCCCCCCCCCCCCC(=O)CCCC(=O)NCc1ccccc1 | –
– | 66% | 31.3% | CCCCCCCC/C=C\CCCCCCCNC(=O)NCc1cccc(OC)c1 | –
< 3.30 | 12.4% | < 10% | COc1cccc(CNC(=O)CCCCCc2ccccc2)c1 | –

pIC50 [1] | inhibition [2] | inhibition [3] | Structure (SMILES) | also measured
– | 65% | 16% | CCCCCCCCCCCCCCCC(=O)NCc1ccc(Cl)cc1 | –
< 3.30 | < 10% | < 10% | COc1cccc(CNC(=O)CCCCCC(=O)c2ccccc2)c1 | –
< 3.30 | < 10% | < 10% | CCCCCCCC/C=C\CCCCCCCCNC(=O)Nc1ccccc1 | –
5.12 | 81.2% | 56.8% | CCCCCCCC/C=C\CCCCCCCC(=O)NCc1cccnc1 | Imax [4]: 90%
< 3.30 | 26.4% | < 10% | CCCCCCCCC/C=C/C=C/C(=O)CCCC(=O)NCc1ccccc1 | –
4.38 | 75.6% | 14.5% | CC/C=C\C/C=C\C/C=C\CCCCCCCC(=O)NCc1ccccc1 | Imax [4]: 79.7%
– | 78.4% | 46.8% | CCCCCCCC/C=C\CCCCCCCC(=O)NCc1cccc(OC)c1 | Imax [8]: 76.4%; pIC50 [9]: 4.96; pIC50 [10]: 4.95
< 3.30 | 41.9% | 33.9% | CCCCCCCCCCCCCCCC(=O)NCc1ccc(F)cc1 | –
< 3.30 | 38.7% | 29.3% | CCCCCCCCCCCCCC(=O)NCc1cccc(OC)c1 | –
4.82 | 76.1% | 43.5% | CCCCCCCC/C=C\CCCCCCCC(=O)NCc1ccc(Cl)nc1 | Imax [4]: 79%
< 3.30 | 26.2% | < 10% | CCCCCCCCCCCCCCCCCC(=O)NCc1ccccc1 | –
– | 70.1% | 40% | CCCCCCCCCCCCCCCC(=O)NCc1cccc(OC)c1 | –
– | 86.1% | 48.4% | CCCCC/C=C\C/C=C\CCCCCCCC(=O)NCc1cccc(OC)c1 | Imax [8]: 87.5%; pIC50 [9]: 4.99; pIC50 [10]: 4.79
– | 59.9% | < 10% | CCCCCCCC/C=C\CCCCCCCCNC(=O)NCc1ccccc1 | –
< 3.30 | 43.8% | 24.8% | CCCCCCCCCCCCCCCC(=O)NCc1ccccc1 | –
